From ChEMBL document CHEMBL5661979, “Pharmacological inhibition of BMK1 suppresses tumor growth through promyelocytic leukemia protein” (Cancer Cell, 2010)
The source made the active and inactive calls. No cut-off for these calls is given here.

Experiments:
[1] = biological target: Serine/threonine-protein kinase greatwall (Homo sapiens, UniProt Q96GX5); test: Inhibition of MASTL in human HeLa cells lysate pre incubated for 15 mins followed by ATP acyl phosphate probe addition and measured after 10 mins by LC-MS/MS analysis; assay type: subcellular
[2] = biological target: Ribosomal protein S6 kinase beta-1 (Homo sapiens, UniProt P23443); test: Inhibition of P70S6K in human HeLa cells lysate pre incubated for 15 mins followed by ATP acyl phosphate probe addition and measured after 10 mins by LC-MS/MS analysis; assay type: subcellular
[3] = biological target: Calcium/calmodulin-dependent protein kinase type II subunit delta (Homo sapiens, UniProt Q13557); test: Inhibition of CAMK2d in human HeLa cells lysate pre incubated for 15 mins followed by ADP acyl phosphate probe addition and measured after 10 mins by LC-MS/MS analysis; assay type: subcellular
In short: (§1)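 KiNativ-type profiling in HeLa lysate (5 mg/mL total protein). Lysate preincubated 15 min with inhibitor at 50, 10, 2, 0.8 or 0 μM, then ATP or ADP acylphosphate probe added (5 μM final) for 10 min. Reaction stopped with urea and analysed by targeted MS, using up to four fragment ions per kinase peptide-probe conjugate. % inhibition calculated against untreated lysate. Duplicate reactions.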

[4] = biological target: Dual specificity protein kinase CLK3 (Homo sapiens, UniProt P49761); test: Inhibition of CLK3 in human HeLa cells lysate pre incubated for 15 mins followed by ADP acyl phosphate probe addition and measured after 10 mins by LC-MS/MS analysis; assay type: subcellular
[5] = Inhibition of HGK/MINK/TNIK in human HeLa cells lysate pre incubated for 15 mins followed by ADP acyl phosphate probe addition and measured after 10 mins by LC-MS/MS analysis; assay type: subcellular
[6] = biological target: Inhibitor of nuclear factor kappa-B kinase subunit beta (Homo sapiens, UniProt O14920); test: Inhibition of IKKB in human HeLa cells lysate pre incubated for 15 mins followed by ADP acyl phosphate probe addition and measured after 10 mins by LC-MS/MS analysis; assay type: subcellular
[7] = biological target: T1, Tyrosine-protein kinase JAK1 (Homo sapiens, UniProt P23458); test: Inhibition of JAK1 domain 2 in human HeLa cells lysate pre incubated for 15 mins followed by ADP acyl phosphate probe addition and measured after 10 mins by LC-MS/MS analysis; assay type: subcellular
[8] = biological target: Mitogen-activated protein kinase kinase kinase 1 (Homo sapiens, UniProt Q13233); test: Inhibition of MAP3K1 in human HeLa cells lysate pre incubated for 15 mins followed by ADP acyl phosphate probe addition and measured after 10 mins by LC-MS/MS analysis; assay type: subcellular
[9] = biological target: Serine/threonine-protein kinase 38-like (Homo sapiens, UniProt Q9Y2H1); test: Inhibition of NDR2 in human HeLa cells lysate pre incubated for 15 mins followed by ADP acyl phosphate probe addition and measured after 10 mins by LC-MS/MS analysis; assay type: subcellular
[10] = biological target: T2, Calcium/calmodulin-dependent protein kinase type II subunit gamma (Homo sapiens, UniProt Q13555); test: Inhibition of CAMK2g in human HeLa cells lysate at 10 uM pre incubated for 15 mins followed by ADP acyl phosphate probe addition and measured after 10 mins by LC-MS/MS analysis relative to control; assay type: subcellular; conditions: time 25.0 min; in short: as §1
[11] = biological target: Cyclin-dependent kinase 16 (Homo sapiens, UniProt Q00536); test: Inhibition of PCTAIRE1 in human HeLa cells lysate at 10 uM pre incubated for 15 mins followed by ADP acyl phosphate probe addition and measured after 10 mins by LC-MS/MS analysis relative to control; assay type: subcellular; conditions: time 25.0 min
[12] = biological target: Mitogen-activated protein kinase kinase kinase 2 (Homo sapiens) (UniProt Q9Y2U5); test: Inhibition of MAP3K2 in human HeLa cells lysate at 10 uM pre incubated for 15 mins followed by ADP acyl phosphate probe addition and measured after 10 mins by LC-MS/MS analysis relative to control; assay type: subcellular; conditions: time 25.0 min
[13] = biological target: T2, Calcium/calmodulin-dependent protein kinase type II subunit gamma; test: Inhibition of CAMK2g in human HeLa cells lysate at 2 uM pre incubated for 15 mins followed by ADP acyl phosphate probe addition and measured after 10 mins by LC-MS/MS analysis relative to control; assay type: subcellular; conditions: time 25.0 min; in short: as §1
[14] = biological target: Phosphatidylinositol 3-kinase catalytic subunit type 3 (Homo sapiens, UniProt Q8NEB9); test: Inhibition of PIK3C3 in human HeLa cells lysate at 50 uM pre incubated for 15 mins followed by ATP acyl phosphate probe addition and measured after 10 mins by LC-MS/MS analysis relative to control; assay type: subcellular; conditions: time 25.0 min
[15] = biological target: PKC alpha and beta-2 (Homo sapiens, UniProt P17252+P05771); test: Inhibition of PKCalpha/beta in human HeLa cells lysate at 50 uM pre incubated for 15 mins followed by ATP acyl phosphate probe addition and measured after 10 mins by LC-MS/MS analysis relative to control; assay type: subcellular; conditions: time 25.0 min
[16] = biological target: T3, Phosphorylase b kinase gamma catalytic chain, liver/testis isoform (Homo sapiens) (UniProt P15735); test: Inhibition of PHKg2 in human HeLa cells lysate at 10 uM pre incubated for 15 mins followed by ATP acyl phosphate probe addition and measured after 10 mins by LC-MS/MS analysis relative to control; assay type: subcellular; conditions: time 25.0 min
T3 sequence (whole entry): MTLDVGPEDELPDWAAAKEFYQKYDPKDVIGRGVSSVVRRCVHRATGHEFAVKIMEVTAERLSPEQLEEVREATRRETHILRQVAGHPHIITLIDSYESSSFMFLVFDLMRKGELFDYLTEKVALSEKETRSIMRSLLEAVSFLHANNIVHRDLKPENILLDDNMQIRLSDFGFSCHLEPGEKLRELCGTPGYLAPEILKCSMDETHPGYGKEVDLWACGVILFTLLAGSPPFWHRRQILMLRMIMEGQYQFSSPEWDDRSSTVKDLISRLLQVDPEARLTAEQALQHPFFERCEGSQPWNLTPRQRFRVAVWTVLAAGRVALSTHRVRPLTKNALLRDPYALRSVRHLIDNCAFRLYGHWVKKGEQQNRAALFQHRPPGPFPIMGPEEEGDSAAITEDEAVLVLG

[17] = biological target: Interleukin-1 receptor-associated kinase 1 (Homo sapiens, UniProt P51617); test: Inhibition of IRAK1 in human HeLa cells lysate at 2 uM pre incubated for 15 mins followed by ATP acyl phosphate probe addition and measured after 10 mins by LC-MS/MS analysis relative to control; assay type: subcellular; conditions: time 25.0 min
[18] = biological target: T1, Tyrosine-protein kinase JAK1; test: Inhibition of JAK1 domain 2 in human HeLa cells lysate at 2 uM pre incubated for 15 mins followed by ATP acyl phosphate probe addition and measured after 10 mins by LC-MS/MS analysis relative to control; assay type: subcellular; conditions: time 25.0 min
[19] = Cmax in Sprague-Dawley rat at 1 mg/kg, iv measured up to 8 hrs by LC-MS/MS analysis; assay type: ADME, organism-based; conditions: in vivo
[20] = Tmax in Sprague-Dawley rat at 2 mg/kg, po measured up to 8 hrs by LC-MS/MS analysis; assay type: ADME, organism-based; conditions: in vivo
[21] = test system: HeLa; test: Antitumor activity against human HeLa cells xenografted in NOD/SCID mouse assessed as reduction tumor growth at 50 mg/kg, ip administered on day 14 post implantation measured after 28 days; assay type: functional, organism-based; conditions: time 14.0 day
In short: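 HeLa cells (5×10^5, in DMEM) were injected s.c. into the right flank of 6-week-old Nod/Scid mice on day 0. Dosing was 50 mg/kg i.p. twice daily, starting on day 1, 7 or 14 and continuing to day 28; controls received carrier. 6 mice per treated group. Tumors were measured every 2–3 days.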

T2 sequence (Q13555 whole entry): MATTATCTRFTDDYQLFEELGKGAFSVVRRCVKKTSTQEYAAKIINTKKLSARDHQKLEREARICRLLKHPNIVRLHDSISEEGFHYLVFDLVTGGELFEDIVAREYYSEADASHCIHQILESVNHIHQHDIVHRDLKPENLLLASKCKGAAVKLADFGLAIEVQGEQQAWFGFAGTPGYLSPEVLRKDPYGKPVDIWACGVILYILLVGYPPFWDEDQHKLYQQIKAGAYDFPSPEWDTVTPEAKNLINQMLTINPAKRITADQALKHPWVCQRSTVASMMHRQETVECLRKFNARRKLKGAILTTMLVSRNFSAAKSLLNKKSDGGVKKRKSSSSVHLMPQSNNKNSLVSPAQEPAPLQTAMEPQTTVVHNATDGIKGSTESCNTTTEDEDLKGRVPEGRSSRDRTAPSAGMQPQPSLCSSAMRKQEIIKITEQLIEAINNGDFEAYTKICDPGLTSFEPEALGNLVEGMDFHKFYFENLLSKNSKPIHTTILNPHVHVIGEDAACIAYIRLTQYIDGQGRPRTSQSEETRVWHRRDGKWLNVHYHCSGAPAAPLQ
T1 sequence (P23458 whole entry, the tested form may be a part): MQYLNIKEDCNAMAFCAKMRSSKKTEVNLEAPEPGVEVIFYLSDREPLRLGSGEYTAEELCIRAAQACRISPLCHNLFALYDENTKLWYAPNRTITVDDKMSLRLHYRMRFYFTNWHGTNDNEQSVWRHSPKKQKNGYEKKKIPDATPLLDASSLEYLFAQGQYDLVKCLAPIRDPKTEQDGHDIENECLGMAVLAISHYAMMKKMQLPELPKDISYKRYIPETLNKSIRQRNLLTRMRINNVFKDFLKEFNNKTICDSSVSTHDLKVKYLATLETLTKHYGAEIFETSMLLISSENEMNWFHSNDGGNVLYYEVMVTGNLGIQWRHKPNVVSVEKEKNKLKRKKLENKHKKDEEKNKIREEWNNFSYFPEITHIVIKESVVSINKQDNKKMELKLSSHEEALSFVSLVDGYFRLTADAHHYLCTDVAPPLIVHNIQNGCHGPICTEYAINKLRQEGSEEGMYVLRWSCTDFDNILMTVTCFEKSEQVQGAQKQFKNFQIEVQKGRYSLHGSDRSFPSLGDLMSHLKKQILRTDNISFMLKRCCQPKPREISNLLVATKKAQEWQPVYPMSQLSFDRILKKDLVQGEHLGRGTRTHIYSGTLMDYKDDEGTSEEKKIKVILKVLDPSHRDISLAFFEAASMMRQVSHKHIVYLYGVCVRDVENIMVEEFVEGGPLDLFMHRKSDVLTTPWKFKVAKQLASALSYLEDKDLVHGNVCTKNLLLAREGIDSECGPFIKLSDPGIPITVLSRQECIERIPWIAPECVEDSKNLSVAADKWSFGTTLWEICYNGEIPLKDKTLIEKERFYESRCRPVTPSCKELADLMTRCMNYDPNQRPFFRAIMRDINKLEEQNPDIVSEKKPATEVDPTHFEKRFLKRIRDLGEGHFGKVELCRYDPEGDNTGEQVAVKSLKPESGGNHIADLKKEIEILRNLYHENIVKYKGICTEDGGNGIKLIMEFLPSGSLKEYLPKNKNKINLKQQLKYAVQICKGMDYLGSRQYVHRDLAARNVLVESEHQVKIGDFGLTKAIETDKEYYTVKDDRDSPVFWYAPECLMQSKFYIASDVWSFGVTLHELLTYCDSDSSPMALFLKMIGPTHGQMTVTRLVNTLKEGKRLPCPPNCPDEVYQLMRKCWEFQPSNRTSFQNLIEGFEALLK
Chain of Calcium/calmodulin-dependent protein kinase type II subunit delta (Q13557 whole entry, the tested form may be a part): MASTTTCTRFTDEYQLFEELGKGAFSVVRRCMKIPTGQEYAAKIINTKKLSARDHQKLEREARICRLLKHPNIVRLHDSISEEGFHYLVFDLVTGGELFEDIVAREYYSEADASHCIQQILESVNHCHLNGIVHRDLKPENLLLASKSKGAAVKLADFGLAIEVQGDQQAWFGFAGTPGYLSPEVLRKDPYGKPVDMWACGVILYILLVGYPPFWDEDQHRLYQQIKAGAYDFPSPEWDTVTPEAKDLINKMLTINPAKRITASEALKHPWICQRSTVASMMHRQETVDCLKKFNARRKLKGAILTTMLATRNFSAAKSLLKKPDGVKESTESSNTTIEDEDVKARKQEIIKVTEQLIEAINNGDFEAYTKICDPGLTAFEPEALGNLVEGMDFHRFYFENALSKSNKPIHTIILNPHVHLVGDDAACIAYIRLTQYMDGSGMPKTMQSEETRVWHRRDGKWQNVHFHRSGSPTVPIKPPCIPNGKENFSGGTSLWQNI
Chain of Phosphatidylinositol 3-kinase catalytic subunit type 3 (Q8NEB9 whole entry): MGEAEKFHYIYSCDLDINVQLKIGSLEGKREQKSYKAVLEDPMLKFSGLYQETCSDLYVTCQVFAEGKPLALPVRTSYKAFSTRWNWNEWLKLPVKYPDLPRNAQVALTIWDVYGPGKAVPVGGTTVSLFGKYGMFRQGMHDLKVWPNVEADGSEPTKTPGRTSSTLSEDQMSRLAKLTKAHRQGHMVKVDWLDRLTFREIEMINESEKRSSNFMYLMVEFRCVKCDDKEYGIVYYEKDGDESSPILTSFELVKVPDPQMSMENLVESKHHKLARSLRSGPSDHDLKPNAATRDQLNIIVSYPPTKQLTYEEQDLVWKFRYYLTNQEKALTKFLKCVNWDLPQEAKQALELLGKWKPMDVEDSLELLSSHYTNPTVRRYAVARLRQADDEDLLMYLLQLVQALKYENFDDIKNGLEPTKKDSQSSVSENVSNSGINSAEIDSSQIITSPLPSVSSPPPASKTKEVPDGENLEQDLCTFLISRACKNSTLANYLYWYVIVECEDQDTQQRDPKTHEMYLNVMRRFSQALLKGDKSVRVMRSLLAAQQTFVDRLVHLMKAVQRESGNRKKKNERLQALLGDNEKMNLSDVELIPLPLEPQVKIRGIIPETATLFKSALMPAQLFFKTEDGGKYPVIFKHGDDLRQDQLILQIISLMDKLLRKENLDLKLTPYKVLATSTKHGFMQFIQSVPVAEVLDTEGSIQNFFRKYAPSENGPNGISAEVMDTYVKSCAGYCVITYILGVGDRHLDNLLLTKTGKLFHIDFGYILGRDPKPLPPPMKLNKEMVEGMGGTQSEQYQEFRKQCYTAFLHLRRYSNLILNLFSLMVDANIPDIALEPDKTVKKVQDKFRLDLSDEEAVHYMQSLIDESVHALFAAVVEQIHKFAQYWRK
Chain of Dual specificity protein kinase CLK3 (P49761 whole entry): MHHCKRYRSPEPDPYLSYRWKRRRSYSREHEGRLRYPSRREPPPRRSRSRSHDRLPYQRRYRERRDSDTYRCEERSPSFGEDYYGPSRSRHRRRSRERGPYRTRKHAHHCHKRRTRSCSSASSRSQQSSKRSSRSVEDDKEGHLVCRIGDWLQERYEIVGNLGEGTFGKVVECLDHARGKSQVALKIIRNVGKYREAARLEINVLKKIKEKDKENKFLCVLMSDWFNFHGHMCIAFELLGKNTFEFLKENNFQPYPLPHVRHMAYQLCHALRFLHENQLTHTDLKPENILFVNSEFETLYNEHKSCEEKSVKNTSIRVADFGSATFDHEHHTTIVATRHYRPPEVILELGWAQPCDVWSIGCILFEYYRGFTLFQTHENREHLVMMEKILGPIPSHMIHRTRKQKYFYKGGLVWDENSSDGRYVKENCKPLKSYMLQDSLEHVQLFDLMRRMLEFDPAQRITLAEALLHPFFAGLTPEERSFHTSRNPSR
Chain of Serine/threonine-protein kinase greatwall (Q96GX5 whole entry): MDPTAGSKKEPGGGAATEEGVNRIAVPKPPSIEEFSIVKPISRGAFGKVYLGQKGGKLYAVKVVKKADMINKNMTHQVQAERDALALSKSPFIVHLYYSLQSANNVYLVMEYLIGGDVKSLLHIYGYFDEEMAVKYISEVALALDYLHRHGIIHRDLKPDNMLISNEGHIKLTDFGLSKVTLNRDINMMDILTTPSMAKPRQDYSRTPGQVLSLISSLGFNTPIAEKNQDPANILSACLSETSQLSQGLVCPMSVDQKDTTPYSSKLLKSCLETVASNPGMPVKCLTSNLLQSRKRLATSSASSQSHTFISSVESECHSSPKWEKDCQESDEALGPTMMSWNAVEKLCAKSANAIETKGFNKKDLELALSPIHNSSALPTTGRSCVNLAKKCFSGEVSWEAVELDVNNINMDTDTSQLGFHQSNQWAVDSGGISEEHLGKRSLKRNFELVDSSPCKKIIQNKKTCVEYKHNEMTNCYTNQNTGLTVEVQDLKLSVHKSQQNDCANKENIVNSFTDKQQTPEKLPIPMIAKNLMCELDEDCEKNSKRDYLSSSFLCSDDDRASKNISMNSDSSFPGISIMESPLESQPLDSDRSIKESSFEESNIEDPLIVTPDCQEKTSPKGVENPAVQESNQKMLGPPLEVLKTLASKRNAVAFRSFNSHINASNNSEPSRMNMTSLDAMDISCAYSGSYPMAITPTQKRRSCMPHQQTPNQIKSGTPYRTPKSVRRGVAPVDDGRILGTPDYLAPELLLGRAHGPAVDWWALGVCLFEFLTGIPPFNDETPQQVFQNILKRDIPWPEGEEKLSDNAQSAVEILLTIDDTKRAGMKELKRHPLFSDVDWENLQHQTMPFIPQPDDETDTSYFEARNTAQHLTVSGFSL
Chain of Cyclin-dependent kinase 16 (Q00536 whole entry): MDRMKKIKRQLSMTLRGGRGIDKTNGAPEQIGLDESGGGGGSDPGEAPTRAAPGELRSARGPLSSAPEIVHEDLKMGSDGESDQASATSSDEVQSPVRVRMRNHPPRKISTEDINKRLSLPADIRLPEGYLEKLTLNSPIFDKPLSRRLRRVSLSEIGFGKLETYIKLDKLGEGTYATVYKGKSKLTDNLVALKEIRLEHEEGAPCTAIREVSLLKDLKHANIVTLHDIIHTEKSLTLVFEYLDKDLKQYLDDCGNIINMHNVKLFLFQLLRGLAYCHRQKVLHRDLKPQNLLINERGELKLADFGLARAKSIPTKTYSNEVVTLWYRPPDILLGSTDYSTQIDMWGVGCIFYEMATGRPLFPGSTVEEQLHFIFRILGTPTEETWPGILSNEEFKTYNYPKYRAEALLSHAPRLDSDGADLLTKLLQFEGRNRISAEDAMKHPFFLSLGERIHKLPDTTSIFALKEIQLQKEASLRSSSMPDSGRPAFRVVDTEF

CCOc1cc(N2CCC(O)CC2)ccc1Nc1ncc2c(n1)N(C)c1ccccc1C(=O)N2C
IC50 [1]: > 50 µM
IC50 [2]: > 50 µM
IC50 [3]: > 50 µM
IC50 [4]: > 50 µM
IC50 [5]: > 50 µM
IC50 [6]: > 50 µM
IC50 [7]: > 50 µM
IC50 [8]: > 50 µM
IC50 [9]: > 50 µM
inhibition [10]: -2.3%
inhibition [11]: 20.8%
inhibition [12]: 36.2%
inhibition [13]: -2.2%
inhibition [14]: 19.3%
inhibition [15]: 14.4%
inhibition [16]: -4.9%
inhibition [17]: 2.6%
inhibition [18]: 9.7%
Cmax [19]: 927 nM
Tmax [20]: 30 min
Activity [21]: Active
